Measured values pooled from the literature.
Protocols differ between the studies behind these lines.
Target: Serine/threonine-protein kinase 38-like (STK38L, Homo sapiens, UniProt Q9Y2H1)

With `CCC1(CC)NC(=O)c2c(c3ccc(Cl)c(Cl)c3n2C)C1C#N` (centres unmarked) the ΔTm was 0 °C (thermal stability, DSF; 10 µM).
With `C[C@@H]1CN(c2cc(-c3nn(C)c4ccc(OC5(C)CC5)cc34)ncn2)C[C@H](C)O1` the remaining binding was 72% (cell-free assay, competition with immobilised ligand; 1 µM).
`Cn1c2c(c3ccccc31)C(C#N)C(C)(C)NC2=O` (centres unmarked) gave a ΔTm of 0 °C (thermal stability, DSF; 10 µM).
`CS(=O)(=O)c1cc(C2(NC(=O)c3cncc4c3cnn4-c3ccc(F)cc3)CC2)ccn1` gave a remaining binding of 34% (cell-free assay, competition with immobilised ligand; 1 µM).
For `Cn1c2c(Cl)c(Cl)ccc2c2cc(N)[nH]c(=O)c21`, the ΔTm was 0.3 °C (thermal stability, DSF; 10 µM).
The remaining binding of `NS(=O)(=O)c1cc(NC(=O)Cc2ccccc2)ccc1Oc1cccc(Cl)c1` is reported as 100% (cell-free assay, competition with immobilised ligand; 1 µM).
The ΔTm of `Cn1c2c(Cl)c(Cl)ccc2c2cn[nH]c(=O)c21` is reported as 0.1 °C (thermal stability, DSF; 10 µM).
The remaining activity of `O=C(Nc1cnn(-c2csc(C(=O)NC3COC3)c2)c1)Nc1c(F)cccc1Cl` is reported as 94.8% (enzyme activity, inhibitor; 5 µM).
The remaining binding of `O=c1nc(-c2ccccn2)sc2ccccc12` is reported as 66% (binding, competition with immobilised ligand; 1 µM).
`CN1CC(Oc2cnc(C#N)cc2-c2ccn3nc(NC(=O)C4CC4)cc3c2)C1` has an inhibition of 27% (enzyme activity, inhibitor; 1 µM).
`Cc1nc(N2CC[C@@H](O)C2)ncc1-c1cc(C(F)(F)F)cc2[nH]ncc12` has a remaining binding of 87% (binding, competition with immobilised ligand; 1 µM).
`CN(C)c1ncc(F)c(-c2cnn3ncccc23)n1` has a remaining binding of 100% (binding; 1 µM).
For `CCN1CCN(Cc2ccc(NC(=O)c3ccc(C)c(/C=C/c4cnc5[nH]ccc5c4OC)c3)cc2C(F)(F)F)CC1`, the inhibition was -0.856% (target engagement in cells, inhibitor, chemoproteomics; A-375; 50 nM).
`Cn1c2c(Cl)c(Cl)ccc2c2cc[nH]c(=O)c21` gave a ΔTm of 0 °C (thermal stability, DSF; 10 µM).
`CC(C)(O)[C@H]1CC[C@H](Nc2ccc3ncc(-c4cccc(C(F)(F)F)c4)n3n2)CC1` has a remaining activity of 91.9% (enzyme activity, inhibitor; 1 µM).
`CCN1CCC2(CC1)NC(=O)c1c(c3ccc(Cl)c(Cl)c3n1C)C2C#N` (racemic) gave a ΔTm of 0 °C (thermal stability, DSF; 10 µM).
With `COc1cc(-c2cc(-c3ccc(N4CCNCC4)cc3)cnc2C)cc(OC)c1OC` the inhibition was 0% (enzyme activity, inhibitor; 0.1 µM).
`Nc1ncnc2occ(-c3ccc(NC(=O)Nc4cc(C(F)(F)F)ccc4F)cc3)c12` has a remaining signal of 17% (cell-free assay; 20 µM).
With `CCN1CCN(Cc2ccc(NC(=O)c3ccc(C)c(Oc4ccnc5[nH]ccc45)c3)cc2C(F)(F)F)CC1` the inhibition was -12.7% (target engagement in cells, inhibitor, chemoproteomics; Huh-7; 10 µM).
`CS(=O)(=O)N1CCCC(NC(=O)[C@H](CCC2CCCCC2)NC(=O)c2ccc(CNc3ncnc4c3nnn4-c3ccccc3)cc2)C1` (some centres unmarked) has a remaining binding of 24% (binding, competition with immobilised ligand; 1 µM).
